HKDC1 inhibitor: blocks human hexokinase HKDC1 activity; AID 493160; inhibition, % at 20 µM; recombinant HKDC1, G6PDH/diaphorase resazurin coupled fluorescence; 340,000 tested, 0.16% active;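 active = inhibition above about 35% when tested at 20 µM, limit read from the data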;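 note: plate controls were DMSO wells with enzyme for no effect and DMSO wells lacking enzyme for full effect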
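System: Recombinant HKDC1 hexokinase | Amount: HKDC1 at 5 µg/mL | Reagent: Glucose with 1 mM ATP | Doses: Single 20 µM dose | Incubation: Reaction time 90 min, room temperature, protected from light | Signal: Coupled resazurin fluorescence, excitation 525 nm, emission 613 nm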
ABHD5 PLIN5 PPI: inhibitors of human ABHD5-perilipin-5 interaction. Q00G26+Q8WTS1. Split G. princeps luciferase complementation, luminescence, 4 h. 360,000 tested, 0.78% active. inhibition, % at 4 µM;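 active = inhibition above the mean inhibition across every tested compound plus 3 SD, cut at about 22% in these data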;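 note: 0% = DMSO only wells and the 100% control is not disclosed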
Target sequence (Q00G26 whole entry, looked up): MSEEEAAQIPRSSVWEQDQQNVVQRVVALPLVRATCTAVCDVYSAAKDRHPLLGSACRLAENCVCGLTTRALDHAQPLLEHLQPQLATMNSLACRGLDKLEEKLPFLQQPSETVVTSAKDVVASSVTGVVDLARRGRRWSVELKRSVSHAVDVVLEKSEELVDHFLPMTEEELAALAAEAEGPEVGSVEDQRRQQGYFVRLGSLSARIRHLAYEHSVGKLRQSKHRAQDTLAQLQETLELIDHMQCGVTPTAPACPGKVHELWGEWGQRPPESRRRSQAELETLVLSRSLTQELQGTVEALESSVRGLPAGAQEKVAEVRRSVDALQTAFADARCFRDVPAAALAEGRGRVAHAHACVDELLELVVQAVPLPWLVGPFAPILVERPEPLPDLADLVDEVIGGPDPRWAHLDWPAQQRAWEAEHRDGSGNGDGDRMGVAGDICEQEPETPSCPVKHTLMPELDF
Target sequence (Q8WTS1 whole entry, looked up): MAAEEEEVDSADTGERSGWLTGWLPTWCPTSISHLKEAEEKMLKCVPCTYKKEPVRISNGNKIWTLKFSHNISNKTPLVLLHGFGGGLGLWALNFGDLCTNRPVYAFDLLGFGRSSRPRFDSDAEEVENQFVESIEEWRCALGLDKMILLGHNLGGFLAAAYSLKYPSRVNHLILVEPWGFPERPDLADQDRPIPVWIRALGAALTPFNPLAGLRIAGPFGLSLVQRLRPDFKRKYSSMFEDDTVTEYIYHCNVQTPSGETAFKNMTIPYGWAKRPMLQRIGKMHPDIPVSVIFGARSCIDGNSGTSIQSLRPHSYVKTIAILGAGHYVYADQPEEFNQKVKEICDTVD
Granule exo inh: lytic granule exocytosis inhibition | TALL-104 LAMP-1 surface exposure, flow cytometry; cells stimulated with thapsigargin and PMA | inhibition, % at 10 µM | 360,000 tested, 0.66% active;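 active = inhibition above about 55%, limit read from the data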
PfGluPho inh: PfG6PD (Plasmodium falciparum) enzyme inhibition; inhibition, % at 20 µM; PfGluPho enzyme, NADPH resazurin-diaphorase fluorescence; 350,000 tested, 0.78% active;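 active = inhibition reaching at least a set limit at 20 µM in the primary screen, cut at about 59% in these data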;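 note: 0% = DMSO wells with substrate and 100% = DMSO wells lacking glucose-6-phosphate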
PfGluPho conf: PfG6PD inhibition, single-dose confirmed | shares compounds with PfGluPho inh | recombinant PfGluPho, NADPH-diaphorase-resazurin fluorescence | inhibition, % at 20 µM | 2,400 tested, 34% active;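 active = inhibition of at least 50% at 20 µM in any single replicate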;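 note: 0% = DMSO with substrate and 100% = DMSO lacking glucose-6-phosphate substrate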
Diaphorase 10uM: counter-screen for P. falciparum G6PD inhibitors: diaphorase inhibitors, oxidizers; shares compounds with PfGluPho inh; diaphorase-coupled resazurin reduction, fluorescence, NADPH 10 uM; 820 tested, 39% active; inhibition, % at 20 µM;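 active = average inhibition reaching 50% or more with the compound at 20 µM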;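 note: resorufin red fluorescence formed as diaphorase reduces resazurin using NADPH; 0% = DMSO with enzyme and 100% = DMSO without enzyme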
Diaph ctr 30uM: diaphorase inhibition or oxidation at 30 uM NADPH. shares compounds with PfGluPho inh. Diaphorase/resazurin coupled assay, resorufin fluorescence. inhibition, % at 20 µM. 820 tested, 29% active. AID 504863;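 active = inhibition averaging 50% or more, tested at 20 µM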;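 note: 0% = DMSO with enzyme and 100% = DMSO wells lacking diaphorase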
* marks the source's active call; other numbers are inactive results; nt = no result given. Rows were chosen to be rich in hits. Some 2.2% of all compounds tested hit in one or more screens of this group.

SMILES	HKDC1 inhibitor	ABHD5 PLIN5 PPI	Granule exo inh	PfGluPho inh	PfGluPho conf	others
COC(=O)CCCC1=CC2=CC(=O)C(C)(OC(=O)c3cccs3)C(=O)C2=CN1Cc1ccco1 (configuration not stated)	19	9	8	73*	31
CN(Cc1ccco1)S(=O)(=O)c1nnc(NC(=O)c2cccc(Cl)c2)s1	0	20	-1	86*	44
COc1cc2c(cc1OC)CN(C(=O)CCNC(=O)c1ccccc1Cl)CC2	-1	-8	-3	3	nt
N/C(COc1cc(Cl)cc(Cl)c1)=N\O	-2	7	-3	-8	nt
CN1CCN(C(=S)C(=O)Nc2ccc(Br)cc2)CC1	-9	19	-1	81*	74*	Diaphorase 10uM=-9;Diaph ctr 30uM=-4
O=C(Nc1ccccc1-c1ccccc1)c1ccc(Cl)c([N+](=O)[O-])c1	19	-2	1	-7	nt
CC(=NNC(=S)N1CCN(c2ccccn2)CC1)c1nccs1	-36	3	4	93*	57*	Diaphorase 10uM=-3;Diaph ctr 30uM=4
COc1cc(C(=O)Nc2ccc(S(=O)(=O)N3CCCCC3)cc2)ccc1OCC(=O)N1CCOCC1	2	-2	-3	1	nt
Cc1nc(Nc2cnc(/C=C/c3cc(C(=O)Nc4cccc(C(F)(F)F)c4)ccc3C)cn2)cc(N2CCNCC2)n1	-9	nt	nt	62*	-12
CC(=O)N1CCN(c2ccc(NC(=O)c3ccc4c(c3)OCCO4)cc2Cl)CC1	4	-1	-2	67*	42
CC(C)c1ccccc1OCCNC(=S)NC(=O)c1cccnc1	1	0	-30	67*	21
Cc1ccc(C(=O)N2CCN3C(=O)c4ccccc4C23c2ccc(Cl)cc2)cc1 (configuration not stated)	7	-1	-1	-14	nt
COc1cc(OC)c(OC)cc1/C=C/c1cc(C(F)(F)F)[nH]c(=O)n1	14	5	4	-9	nt
COc1ccccc1-c1cc(C(F)(F)F)nc(S(=O)(=O)CCCC(=O)NC(C)C)n1	1	5	4	11	nt
C=CCn1c(SCC(=O)Nc2c(C)cccc2C)nnc1-c1cnccn1	-5	-2	-3	-4	nt
CN(C)/C=C/C(=O)c1ccc([N+](=O)[O-])c(CS(=O)(=O)c2ccc(Cl)cc2)c1	-4	8	-4	18	nt
Cc1c(Cc2ccc3c(c2)OCO3)sc(NC(=O)C2CC2)c1C(N)=O	-5	-4	-3	70*	34
CC(=O)Nc1ccc(-c2ccnc3c2CC(C(=O)NCCC(F)(F)F)O3)cc1 (configuration not stated)	nt	-4	12	nt	nt
CC(C)c1nnc(NC(=O)c2ccc3c(c2)OCO3)s1	4	2	-16	73*	20
Oc1ccc(C=NNc2ccccn2)c(O)c1	14	-9	-2	61*	45
CC(C)c1ccccc1-n1c(SCc2cc(=O)oc3ccc4ccccc4c23)nnc1-c1cccnc1	10	10	-2	61*	-15
Cc1ccc(OCC2Cn3c(nc4c3c(=O)[nH]c(=O)n4C)O2)cc1C (configuration not stated)	-7	-6	-7	12	nt
CCOC(=O)c1cnc(-c2ccccc2O)nc1Cl	-10	5	-2	60*	39
COc1ccc(CN2CCc3c([nH]c4ccccc34)C2)cc1Br	-1	12	4	8	nt
COc1cc(NC2CCCCC2O)c2nc(-c3ccc(Cl)cc3)ccc2c1 (configuration not stated)	23	-6	27	61*	42
SMILES	HKDC1 inhibitor	ABHD5 PLIN5 PPI	Granule exo inh	PfGluPho inh	PfGluPho conf	others
O=C(CSc1ccccn1)Nc1ccc(NC(=O)CSc2ccccn2)cc1	-1	-2	-2	-24	nt
Cc1cccc(CN2C(=O)/C(=C\c3ccc(C(=O)NCCN4CCOCC4)cc3)Sc3ccccc32)c1	-4	7	12	-4	nt
CCOc1ccc(S(=O)(=O)N2CCCC(C(=O)NCC3CCCO3)C2)cc1 (configuration not stated)	1	1	-1	-19	nt
O=C(CSc1ccccn1)Nc1nonc1[N+](=O)[O-]	13	6	59*	112*	110*	Diaphorase 10uM=87*;Diaph ctr 30uM=91*
C[C@H]1CN(CCc2ccccc2)C(=O)[C@@H]1CC(=O)NCc1ccccc1	4	-2	-1	1	nt
Cc1cccc(OCC(=O)NCC(=O)N/N=C/c2c(C)[nH]c3ccccc23)c1	-1	6	-3	63*	26
C=CCN(CC=C)C(=O)c1c(OC)cccc1OC	-10	-3	-2	-9	nt
O=S(=O)(Nc1c(O)ccc2ccccc12)c1ccccc1	32	-18	18	75*	52*	Diaphorase 10uM=25;Diaph ctr 30uM=22

Assay outcomes deposited in PubChem by several laboratories.
